Test results taken from ChEMBL document CHEMBL3098130, “Discovery of Novel Putative Inhibitors of UDP-GlcNAc 2-Epimerase as Potent Antibacterial Agents” (ACS Med Chem Lett, 2013).
Converted amounts (≈) assume the structure as drawn.

Legend:
Format in all cases: functional
Staphylococcus aureus [1] = assay: Antibacterial activity against methicillin-resistant Staphylococcus aureus assessed as growth inhibition at 3 uM measured every 2 mins for 16 to 20 hrs by spectramax 96-well plate reader analysis; conditions: read-out: GI
Staphylococcus aureus [2] = assay: Antibacterial activity against methicillin-resistant Staphylococcus aureus assessed as growth inhibition at 10 uM measured every 2 mins for 16 to 20 hrs by spectramax 96-well plate reader analysis; conditions: read-out: GI
Staphylococcus aureus [3] = assay: Antibacterial activity against methicillin-resistant Staphylococcus aureus assessed as growth inhibition at 30 uM measured every 2 mins for 16 to 20 hrs by spectramax 96-well plate reader analysis; conditions: read-out: GI
Bacillus anthracis [4] = assay: Antibacterial activity against Bacillus anthracis Sterne assessed as growth inhibition at 3 uM measured every 2 mins for 16 to 20 hrs by spectramax 96-well plate reader analysis; conditions: read-out: GI
Bacillus anthracis [5] = assay: Antibacterial activity against Bacillus anthracis Sterne assessed as growth inhibition at 10 uM measured every 2 mins for 16 to 20 hrs by spectramax 96-well plate reader analysis; conditions: read-out: GI
Bacillus anthracis [6] = assay: Antibacterial activity against Bacillus anthracis Sterne assessed as growth inhibition at 30 uM measured every 2 mins for 16 to 20 hrs by spectramax 96-well plate reader analysis; conditions: read-out: GI
Bacillus subtilis = assay: Antibacterial activity against Bacillus subtilis 19659 assessed as growth inhibition measured for 3 days by broth microdilution method
Outline: (§1)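 MIC by broth microdilution against a panel of Gram-positive and Gram-negative strains (ATCC-type numbers where given). Run in triplicate on three different days.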

Staphylococcus aureus [7] = assay: Antibacterial activity against Staphylococcus aureus 13709 assessed as growth inhibition measured for 3 days by broth microdilution method; outline: as §1
[8] = Bacillus subtilis, 19659, 72 h, read-out: MIC
[9] = Staphylococcus aureus, 13709, 72 h, read-out: MIC

SMILES	inhibition of growth at 3 µM (Staphylococcus aureus [1]) [%]	inhibition of growth at 10 µM (Staphylococcus aureus [2]) [%]	inhibition of growth at 30 µM (Staphylococcus aureus [3]) [%]	inhibition of growth at 3 µM (Bacillus anthracis [4]) [%]	inhibition of growth at 10 µM (Bacillus anthracis [5]) [%]	inhibition of growth at 30 µM (Bacillus anthracis [6]) [%]	MIC (Bacillus subtilis; [8]) [µM]	MIC (Staphylococcus aureus [7]; [9]) [µM]	MIC (Bacillus subtilis) [µM]	MIC (Staphylococcus aureus [7]) [µM]
COc1ccc(-c2ccc(/C=C3/NC(=S)N(C(Cc4ccccc4)C(=O)O)C3=O)o2)cc1Cl (stereo not given)	10	10	80	0	30	100	–	–	–	–
O=C(O)C(Cc1ccccc1)N1C(=O)/C(=C\c2ccc(-c3ccc(Br)cc3)o2)NC1=S (stereo not given)	10	90	90	70	100	100	–	–	–	–
O=C(O)[C@@H](Cc1ccccc1)N1C(=O)/C(=C\c2ccc(-c3ccc(Cl)c(Cl)c3)o2)NC1=S	–	–	–	–	–	–	6.8 (≈ 3.31 µg/mL)	6.8 (≈ 3.31 µg/mL)	–	–
O=C(O)C(Cc1ccccc1)N1C(=O)/C(=C\c2ccc(-c3ccc(Br)c(Cl)c3)o2)NC1=S (stereo not given)	20	100	100	100	100	100	–	–	–	–
O=C(O)C(Cc1ccccc1)N1C(=O)/C(=C\c2ccc(-c3ccc(Cl)cc3)s2)NC1=S (stereo not given)	0	0	90	0	100	100	–	–	–	–
O=C(O)C(Cc1ccccc1)N1C(=O)/C(=C\c2ccc(-c3ccc(Cl)c(Cl)c3)s2)NC1=S (stereo not given)	10	10	40	0	110	90	–	–	–	–
O=C(O)[C@H](Cc1ccccc1)N1C(=O)/C(=C\c2ccc(-c3ccc(Cl)c(Cl)c3)o2)NC1=S	–	–	–	–	–	–	–	–	6.8 (≈ 3.31 µg/mL)	6.8 (≈ 3.31 µg/mL)
O=C(O)C(Cc1ccccc1)N1C(=O)/C(=C\c2ccc(-c3ccc(F)cc3)s2)NC1=S (stereo not given)	20	20	50	0	10	100	–	–	–	–
O=C(O)C(Cc1ccccc1)N1C(=O)/C(=C\c2ccc(-c3ccc(Br)c(Cl)c3)s2)NC1=S (stereo not given)	–	10	0	20	10	90	–	–	–	–
O=C(O)[C@@H](Cc1ccccc1)N1C(=O)/C(=C/c2ccc(-c3ccc(Cl)c(Cl)c3)o2)NC1=S	–	–	–	–	–	–	6.8 (≈ 3.31 µg/mL)	6.8 (≈ 3.31 µg/mL)	–	–
O=C(O)C(Cc1ccccc1)N1C(=O)/C(=C\c2ccc(-c3ccc(I)cc3)o2)NC1=S (stereo not given)	0	90	90	50	100	100	–	–	–	–
CCOC(=O)C(Cc1ccccc1)N1C(=O)/C(=C\c2ccc(-c3ccc(Cl)c(Cl)c3)o2)NC1=S (stereo not given)	–	0	0	–	50	0	–	–	–	–
O=C1Nc2ccccc2/C1=C1/SC(=S)N(C(Cc2ccccc2)C(=O)O)C1=O (stereo not given)	–	–	–	–	–	99.7	–	–	–	–
O=C(O)C(Cc1ccccc1)N1C(=O)/C(=C\c2ccc(-c3ccccc3)o2)NC1=S (stereo not given)	0	10	10	0	10	20	–	–	–	–
CS(=O)(=O)NC(=O)C(Cc1ccccc1)N1C(=O)/C(=C\c2ccc(-c3ccc(Cl)c(Cl)c3)o2)NC1=S (stereo not given)	0	30	60	40	100	90	–	–	–	–
